Experimental data reported in the RNAGym collection of RNA variant scans (doi:10.1126/science.aae0568).
This sample holds only a part of the variants without activity.

B1: tRNA (parent)
chain: GUUCCGUUGGCGUAAUGGUAACGCGUCUCCCUCCUAAGGAGAAGACUGCGGGUUCGAGUCCCGUACGGAACG

Variants of: B1
Assay: yeast fitness relative to wild type (ratio to wild type); higher = fitter; tRNA-Arg(CCU), competitive growth, 37 C, YPD
Method in brief: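 Changes in genotype frequencies gave Darwinian fitness relative to wild type. Frequencies were read by 100-nucleotide paired-end sequencing of gene amplicons before and after pooled Saccharomyces cerevisiae strains, carrying tRNA-Arg(CCU) gene variants at the native locus, were competed in YPD at 37°C for 24 hours in six replicates. A genotype was kept only with ≥ 100 starting reads, and estimates < 0.5 were set to 0.5.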

Going from U7A C11U A36U to U7A C24U U47C, the yeast fitness rises from at most 0.5 to 0.566.

U7A U19G A70G and U7A C29A A65C cannot be ordered by yeast fitness: at most 0.5 for the first, at most 0.5 for the second.

Going from U7A A36C to U7C A15U C34A G39C A40C G56C C61G C62G G68C, the yeast fitness falls from 0.512 to at most 0.5.

First: U7C A20U C29U C30G C34A U35A C66A
Second: U7A C24G C29G C30U A40C A65U
The yeast fitness of the first is lower: at most 0.5 for the first, 0.59 for the second.

U7A C11U A36U A57C and U7A A15G G23A G51A C55A C66U cannot be ordered by yeast fitness: at most 0.5 for the first, at most 0.5 for the second.

First: G6C U7A C29A G51C
Second: U7A G52C G56A
The yeast fitness of the first is lower: at most 0.5 for the first, 0.554 for the second.

G6C U8A G51A and U7A G18C C22U C24U C60U cannot be ordered by yeast fitness: at most 0.5 for the first, at most 0.5 for the second.

U7A A15U A36C A37U A43C C46U C49G G50A and U7A A15G C34G cannot be ordered by yeast fitness: at most 0.5 for the first, at most 0.5 for the second.

U7A A37G A43G U53A G58C C66G and U7A G12A C49U C62G cannot be ordered by yeast fitness: at most 0.5 for the first, at most 0.5 for the second.

G6C U13C G50A and U7A U28A U32G G50C U54C cannot be ordered by yeast fitness: at most 0.5 for the first, at most 0.5 for the second.

First: U7A A14G C31U G39C A40C A45U G68C
Second: U7A G9C G17C C34A G44A C46U G68A
The yeast fitness of the first is higher: 0.555 for the first, at most 0.5 for the second.

U7A A14U A36U G50C U54A G56A C61A and U7A U26G U32G A42U A45G A69U cannot be ordered by yeast fitness: at most 0.5 for the first, at most 0.5 for the second.

First: G6C U28G
Second: U7A C11G A36U A57C
The yeast fitness of the first is higher: 0.644 for the first, at most 0.5 for the second.

G6C G56A C60G and U7A G12C A20G C34U C49G cannot be ordered by yeast fitness: at most 0.5 for the first, at most 0.5 for the second.

Going from U7A A20G C46G G67C A69C to U7A A40C C60A, the yeast fitness rises from at most 0.5 to 0.543.

U7A A42U A45G and U7C A14G A20C A57G cannot be ordered by yeast fitness: at most 0.5 for the first, at most 0.5 for the second.

Going from G6C U8C G58C to U7C A37C C60G A65U A70C, the yeast fitness falls from 0.685 to 0.569.

Compared with U7A G17C C24G C29A G58C A69C, U7A C55U C61A is higher in yeast fitness: at most 0.5 for the first, 0.508 for the second.

Going from U7A C31U to U7A G9C G12A G17C G48A, the yeast fitness falls from 0.683 to at most 0.5.

G6C U7A U64G and U7A A15U A40G G48A G68C cannot be ordered by yeast fitness: at most 0.5 for the first, at most 0.5 for the second.

Going from U7A A69C to U7A G10A A14G G41C A42U C46A C61G, the yeast fitness falls from 0.794 to at most 0.5.

U7C A14U G68A and U7A C11A G18A C31U C34U U47C C49A G56A A57U cannot be ordered by yeast fitness: at most 0.5 for the first, at most 0.5 for the second.

First: G6C U16G A45U
Second: G6C U19G G48C
The yeast fitness of the first is higher: 0.584 for the first, at most 0.5 for the second.

U7A G12A C27A and U7A G17A C30A A65C cannot be ordered by yeast fitness: at most 0.5 for the first, at most 0.5 for the second.

Going from U7A G56A to U7A A42G C55G A57C, the yeast fitness falls from 0.673 to at most 0.5.

G6C U13C C24G C34U U53C C55G C62A and U7A C55A A65C cannot be ordered by yeast fitness: at most 0.5 for the first, at most 0.5 for the second.

U7A A15C C27A U47C and U7A C30G A57U G58A cannot be ordered by yeast fitness: at most 0.5 for the first, at most 0.5 for the second.

First: G6C U7G U19A C27G U53A
Second: U7C A21U C30U C33G A70U
The yeast fitness of the first is higher: 0.612 for the first, at most 0.5 for the second.

First: G6U C27U G56A C61U
Second: U7A A20C C29U C33G
The yeast fitness of the first is lower: at most 0.5 for the first, 0.638 for the second.

Compared with U7A G23C C33G C46U U64C, U7C A37C A40C A45U A57C A70C is lower in yeast fitness: 0.579 for the first, at most 0.5 for the second.

U7A G9C A14G G17C G48A and U7A C22A C31G U32G A42G G52A cannot be ordered by yeast fitness: at most 0.5 for the first, at most 0.5 for the second.

Going from U7A A20G C31U A57C G67C to U7A U16C A65U, the yeast fitness rises from at most 0.5 to 0.688.

Going from G6U A70C to U7A U32G C33G A70U, the yeast fitness falls from 0.813 to at most 0.5.

First: U7A G10A C60U
Second: G6C U7C C27U
The yeast fitness of the first is higher: 0.607 for the first, at most 0.5 for the second.

Going from U7A A20C G25A G68C to U7A G10A A37G G41C A42U C46A C61G, the yeast fitness rises from at most 0.5 to 0.738.

U7A U16A A21G C29G C34A A65U C66U and U7A A15G G23C C33G G63A cannot be ordered by yeast fitness: at most 0.5 for the first, at most 0.5 for the second.

Compared with U7A C27A C66U, U7A A14G is higher in yeast fitness: at most 0.5 for the first, 0.709 for the second.

U7A C34A G44A C46U A70C and U7A A36C G51C G63A cannot be ordered by yeast fitness: at most 0.5 for the first, at most 0.5 for the second.

U7A A36G A40G G56C C62A and G6C U26C A43C A57G C66U cannot be ordered by yeast fitness: at most 0.5 for the first, at most 0.5 for the second.

Compared with U7A A20G G23A G44A G52C, U7A A40G is higher in yeast fitness: at most 0.5 for the first, 0.73 for the second.

U7A G23C C31U and U7A A42G G52C G56A cannot be ordered by yeast fitness: at most 0.5 for the first, at most 0.5 for the second.

First: U7A G67U
Second: U7A A36G C60A
The yeast fitness of the first is higher: 0.771 for the first, 0.533 for the second.

U7C A14G A43G A69C and U7A C34G C66U cannot be ordered by yeast fitness: at most 0.5 for the first, at most 0.5 for the second.

Compared with U7A C11U A65U, U7A G41C U54A is lower in yeast fitness: 0.682 for the first, 0.588 for the second.

U7C A14G A43U C49G and U7A G10C C22U C27G C61A C62U A65U A69C cannot be ordered by yeast fitness: at most 0.5 for the first, at most 0.5 for the second.

Going from G6C U16G C27U to U7A U16C A21U U26A, the yeast fitness rises from at most 0.5 to 0.537.

G6C U28C A36C G51A C66A and U7A C29A G50C U54C cannot be ordered by yeast fitness: at most 0.5 for the first, at most 0.5 for the second.

First: U7A C29A
Second: U7A A20C A21G G23A
The yeast fitness of the first is higher: 0.73 for the first, 0.65 for the second.

U7A G12A U64A and U7A A14C A20G C27U A45U G67A cannot be ordered by yeast fitness: at most 0.5 for the first, at most 0.5 for the second.

Going from U7C A15G G18C to G6C G56A G67A, the yeast fitness rises from at most 0.5 to 0.588.

Compared with U7A U32A, U7A U32C is higher in yeast fitness: 0.588 for the first, 0.764 for the second.

Compared with U7A G17A, U7A C27U C55U is lower in yeast fitness: 0.731 for the first, at most 0.5 for the second.

U7A C27U G52C G68C and U7C A20G C24U C49A G67C cannot be ordered by yeast fitness: at most 0.5 for the first, at most 0.5 for the second.

U7A G18A C29G A37G C60A C62G and U7A G23A A42G C62U cannot be ordered by yeast fitness: at most 0.5 for the first, at most 0.5 for the second.

U7A C33A G50A C61G and U7A C30U C33U C46U cannot be ordered by yeast fitness: at most 0.5 for the first, at most 0.5 for the second.

U7A A14U A15C U32C C46U G51C and U7A G12A G18U C31U C49G cannot be ordered by yeast fitness: at most 0.5 for the first, at most 0.5 for the second.

U7A U19C C27G A43U U47A A65U G67C and U7A C46A G68U cannot be ordered by yeast fitness: at most 0.5 for the first, at most 0.5 for the second.

Going from U7A U16C G17A C29U C31A G58A to U7A G9C G17C G48A G63A, the yeast fitness rises from at most 0.5 to 0.584.

Compared with U7A U16C C24G C30G A36U, U7A G52A is higher in yeast fitness: at most 0.5 for the first, 0.582 for the second.

Compared with U7C A21G, U7A G39C A43C G44C U47C C61U is lower in yeast fitness: 0.761 for the first, at most 0.5 for the second.

Going from U7A G10A G41U C49U to U7A U26C U64A, the yeast fitness falls from 0.615 to at most 0.5.

U7A G9A U13A A43G G56A and G6C U7C G9C A65G cannot be ordered by yeast fitness: at most 0.5 for the first, at most 0.5 for the second.

Going from U7A U47G to U7A U47A, the yeast fitness rises from 0.557 to 0.643.

Compared with U7A G25U U32A G41A C61U, U7A C11G C27U A37C G51C G67U is lower in yeast fitness: 0.589 for the first, 0.504 for the second.

Going from U7A C62G to G6C U47C C61U, the yeast fitness falls from 0.63 to 0.533.

First: G6C U8A
Second: U7A A14U U16C A42U
The yeast fitness of the first is higher: 0.674 for the first, at most 0.5 for the second.

U7A U8G A69C and U7A A20G G23C C29G G51A G56U cannot be ordered by yeast fitness: at most 0.5 for the first, at most 0.5 for the second.

Going from U7C A21G A42U G58A to U7A G10A G41C A42U C46A, the yeast fitness falls from 0.552 to at most 0.5.

U7C A14C A65G A70C and U7A G9C G17C C29G C33G G41C C66U cannot be ordered by yeast fitness: at most 0.5 for the first, at most 0.5 for the second.

U7A A15U U54C and U7A A21C U32C G48C C60A cannot be ordered by yeast fitness: at most 0.5 for the first, at most 0.5 for the second.

First: U7A A43G
Second: U7A C34G U53C
The yeast fitness of the first is lower: 0.679 for the first, 0.726 for the second.

First: U7A C29A U47C G58A C61G A70U
Second: U7A U32G C33A C62G C66U
The yeast fitness of the first is higher: 0.588 for the first, at most 0.5 for the second.

First: U7A C61A
Second: U7A G44C G63A
The yeast fitness of the first is higher: 0.603 for the first, at most 0.5 for the second.

U7A U8A G25A G67C and G6C U7G C24U C27A A57G cannot be ordered by yeast fitness: at most 0.5 for the first, at most 0.5 for the second.

U7A C27U A57U A65C and U7A U8A G10C C27G C34G A45C G68U cannot be ordered by yeast fitness: at most 0.5 for the first, at most 0.5 for the second.

First: U7A A42C
Second: U7A A42U A45G A57C A69U
The yeast fitness of the first is higher: 0.775 for the first, at most 0.5 for the second.

Compared with U7A U8C C29U, U7C A15U A69U is higher in yeast fitness: at most 0.5 for the first, 0.527 for the second.

First: G6C U13G
Second: G6C U32C A36C
The yeast fitness of the first is higher: 0.56 for the first, at most 0.5 for the second.

U7A A15U A40G and G6C U7C G9C cannot be ordered by yeast fitness: at most 0.5 for the first, at most 0.5 for the second.

Going from U7A C27U C29U G58A G68A to U7C A20U A40C C46U C55G A70U, the yeast fitness rises from at most 0.5 to 0.582.

U7A G17A C29U and U7C A15U C29A G38C cannot be ordered by yeast fitness: at most 0.5 for the first, at most 0.5 for the second.

U7A A20G G23A U26G C66A and U7A A20G G41A A42C G50C A70G cannot be ordered by yeast fitness: at most 0.5 for the first, at most 0.5 for the second.

U7C A14G C33G G68C and U7A C29U A57C cannot be ordered by yeast fitness: at most 0.5 for the first, at most 0.5 for the second.

With U7C A14C C30G A40C A43U C55U the yeast fitness was 0.64.
